Reference: ChEMBL document CHEMBL4118244, “Design, synthesis and biological evaluation of benzofuran appended benzothiazepine derivatives as inhibitors of butyrylcholinesterase and antimicrobial agents” (Bioorg Med Chem, 2018)
Converted amounts (≈) assume the structure as drawn. The source made the active and inactive calls. The calls are words filed in the database; no cut-off is given here.

Tests used:
Aspergillus niger [1] = test: Antifungal activity against Aspergillus niger ATCC 16404; assay type: functional
[2] = test system: Staphylococcus epidermidis; test: Antibacterial activity against Staphylococcus epidermidis ATCC 12228 assessed as diameter of inhibition zone at 200 ug per disc after 24 hrs by agar disc diffusion method; assay type: functional; conditions: ATCC 12228, 24 h, read-out: DIZ
How it was run: (§1)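 Agar disc diffusion. Compounds at 20 mg mL⁻¹ in DMSO, filter-sterilised. 100 µL of 10⁸ CFU mL⁻¹ bacteria spread on nutrient agar. 6 mm discs carried 10 µl (200 µg per disc), with DMSO discs as negative control. Incubation 24 h at 37 °C. Read-out is inhibition zone diameter, mean of 3 repeats (±1 mm).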

Shigella dysenteriae [3] = test: Antibacterial activity against Shigella dysenteriae PTCC 1188 assessed as diameter of inhibition zone at 200 ug per disc after 24 hrs by agar disc diffusion method; assay type: functional; conditions: PTCC 1188, 24 h, read-out: DIZ; how it was run: as §1
Shigella dysenteriae [4] = test: Antibacterial activity against Shigella dysenteriae PTCC 1188; assay type: functional
Salmonella paratyphi [5] = test: Antibacterial activity against Salmonella paratyphi A serotype ATCC 5702; assay type: functional, Salmonella enterica subsp. enterica serovar Paratyphi A
Candida albicans [6] = test: Antifungal activity against Candida albicans ATCC 10231 assessed as diameter of inhibition zone at 200 ug per disc after 48 hrs by agar disc diffusion method; assay type: functional; conditions: ATCC 10231, 48 h, read-out: DIZ
How it was run: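 Yeast tested by agar disc diffusion. Compounds at 20 mg mL⁻¹ in DMSO, filter-sterilised. 6 mm discs carried 10 µl (200 µg per disc), with DMSO discs as negative control. Incubation 48 h at 30 °C. Zone diameter was averaged over 3 repeats (±1 mm).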

Escherichia coli [7] = test: Antibacterial activity against Escherichia coli ATCC 10536 assessed as diameter of inhibition zone at 200 ug per disc after 24 hrs by agar disc diffusion method; assay type: functional; conditions: ATCC 10536, 24 h, read-out: DIZ; how it was run: as §1
Cholinesterase = Cholinesterase (Equus caballus, UniProt P81908); test: Inhibition of equine serum BChE using butyrylthiocholine iodide as substrate pretreated for 15 mins followed by substrate addition measured for 6 mins by Ellman's method
Chain of Cholinesterase (P81908 whole entry): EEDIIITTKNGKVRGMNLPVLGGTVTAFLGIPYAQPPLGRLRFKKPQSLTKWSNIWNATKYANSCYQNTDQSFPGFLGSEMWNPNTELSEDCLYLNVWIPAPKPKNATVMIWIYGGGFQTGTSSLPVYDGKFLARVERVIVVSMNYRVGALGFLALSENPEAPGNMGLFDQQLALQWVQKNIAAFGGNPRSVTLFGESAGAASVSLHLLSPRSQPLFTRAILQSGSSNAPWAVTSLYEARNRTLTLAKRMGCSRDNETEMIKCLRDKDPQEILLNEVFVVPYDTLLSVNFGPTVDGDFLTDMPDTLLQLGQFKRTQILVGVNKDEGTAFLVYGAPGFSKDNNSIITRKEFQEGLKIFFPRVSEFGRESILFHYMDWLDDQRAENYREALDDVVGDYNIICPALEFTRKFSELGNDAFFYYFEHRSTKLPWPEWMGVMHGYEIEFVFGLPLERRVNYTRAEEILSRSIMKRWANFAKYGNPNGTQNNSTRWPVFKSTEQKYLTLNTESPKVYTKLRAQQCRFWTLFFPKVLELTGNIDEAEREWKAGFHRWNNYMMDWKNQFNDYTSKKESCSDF
How it was run: (§2)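 Ellman spectrophotometric assay in 0.1 M phosphate buffer pH 8.0 with DTNB, 25 °C. AChE (electric eel, Type V-S) or BChE was preincubated 15 min with compound before adding acetylthiocholine iodide or butyrylthiocholine iodide, respectively. Absorbance change at 412 nm was read for 6 min. Five concentrations were tested in triplicate, corrected by a nonenzymatic blank, with a no-inhibitor reference.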

Proteus vulgaris [8] = test: Antibacterial activity against Proteus vulgaris PTCC 1182 assessed as diameter of inhibition zone at 200 ug per disc after 24 hrs by agar disc diffusion method; assay type: functional; conditions: PTCC 1182, 24 h, read-out: DIZ; how it was run: as §1
Bacillus spizizenii [9] = test: Antibacterial activity against Bacillus subtilis ATCC 6633; assay type: functional
Pseudomonas aeruginosa [10] = test: Antibacterial activity against Pseudomonas aeruginosa ATCC 27853; assay type: functional
Staphylococcus aureus [11] = test: Antibacterial activity against Staphylococcus aureus ATCC 29737; assay type: functional
Staphylococcus aureus [12] = test: Antibacterial activity against Staphylococcus aureus ATCC 29737 assessed as diameter of inhibition zone at 200 ug per disc after 24 hrs by agar disc diffusion method; assay type: functional; conditions: ATCC 29737, 24 h, read-out: DIZ; how it was run: as §1
Salmonella paratyphi [13] = test: Antibacterial activity against Salmonella paratyphi A serotype ATCC 5702 assessed as diameter of inhibition zone at 200 ug per disc after 24 hrs by agar disc diffusion method; assay type: functional, Salmonella enterica subsp. enterica serovar Paratyphi A; conditions: Salmonella enterica, ATCC 5702, 24 h; read-out: DIZ; how it was run: as §1
[14] = target: Acetylcholinesterase (Electrophorus electricus) (UniProt O42275); test: Inhibition of electric eel AChE using acetylthiocholine iodide as substrate pretreated for 15 mins followed by substrate addition measured for 6 mins by Ellman's method; how it was run: as §2
Chain of Acetylcholinesterase (Electrophorus electricus) (O42275 24-633 limits assumed): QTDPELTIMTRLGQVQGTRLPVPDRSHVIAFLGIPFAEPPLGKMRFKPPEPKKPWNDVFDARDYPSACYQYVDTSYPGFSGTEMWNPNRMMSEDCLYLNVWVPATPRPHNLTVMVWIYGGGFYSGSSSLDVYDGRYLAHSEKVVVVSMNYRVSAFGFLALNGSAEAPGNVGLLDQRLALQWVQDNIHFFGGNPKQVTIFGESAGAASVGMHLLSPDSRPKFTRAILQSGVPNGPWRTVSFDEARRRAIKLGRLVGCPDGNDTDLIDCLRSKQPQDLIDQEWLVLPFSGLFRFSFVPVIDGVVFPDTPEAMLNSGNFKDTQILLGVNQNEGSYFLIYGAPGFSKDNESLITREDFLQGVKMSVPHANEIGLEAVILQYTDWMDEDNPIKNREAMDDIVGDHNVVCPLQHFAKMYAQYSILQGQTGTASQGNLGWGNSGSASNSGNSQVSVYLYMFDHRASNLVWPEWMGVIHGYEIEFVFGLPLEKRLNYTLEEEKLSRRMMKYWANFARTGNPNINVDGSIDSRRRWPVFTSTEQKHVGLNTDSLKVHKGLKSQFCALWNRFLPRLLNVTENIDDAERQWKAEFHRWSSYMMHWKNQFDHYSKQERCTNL

[15] = test system: Staphylococcus epidermidis; test: Antibacterial activity against Staphylococcus epidermidis ATCC 12228; assay type: functional
Klebsiella pneumoniae [16] = test: Antibacterial activity against Klebsiella pneumoniae ATCC 10031; assay type: functional
Aspergillus brasiliensis [17] = test: Antifungal activity against Aspergillus brasiliensis PTCC 5011 assessed as diameter of inhibition zone at 200 ug per disc after 72 hrs by agar disc diffusion method; assay type: functional; conditions: PTCC 5011, 72 h, read-out: DIZ
How it was run: (§3)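 Agar disc diffusion against mold. Compounds at 20 mg mL⁻¹ in DMSO, filter-sterilised. 6 mm discs carried 10 µl (200 µg per disc), with DMSO discs as negative control. Incubation 72 h at 30 °C. Read-out is growth inhibition zone diameter, mean of 3 repeats (±1 mm).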

Aspergillus niger [18] = test: Antifungal activity against Aspergillus niger ATCC 16404 assessed as diameter of inhibition zone at 200 ug per disc after 72 hrs by agar disc diffusion method; assay type: functional; conditions: ATCC 16404, 72 h, read-out: DIZ; how it was run: as §3
Aspergillus brasiliensis [19] = test: Antifungal activity against Aspergillus brasiliensis PTCC 5011; assay type: functional
Proteus vulgaris [20] = test: Antibacterial activity against Proteus vulgaris PTCC 1182; assay type: functional
Klebsiella pneumoniae [21] = test: Antibacterial activity against Klebsiella pneumoniae ATCC 10031 assessed as diameter of inhibition zone at 200 ug per disc after 24 hrs by agar disc diffusion method; assay type: functional; conditions: ATCC 10031, 24 h, read-out: DIZ; how it was run: as §1
Candida albicans [22] = test: Antifungal activity against Candida albicans ATCC 10231; assay type: functional
Escherichia coli [23] = test: Antibacterial activity against Escherichia coli ATCC 10536; assay type: functional
Bacillus spizizenii [24] = test: Antibacterial activity against Bacillus subtilis ATCC 6633 assessed as diameter of inhibition zone at 200 ug per disc after 24 hrs by agar disc diffusion method; assay type: functional; conditions: ATCC 6633, 24 h, read-out: DIZ; how it was run: as §1
Pseudomonas aeruginosa [25] = test: Antibacterial activity against Pseudomonas aeruginosa ATCC 27853 assessed as diameter of inhibition zone at 200 ug per disc after 24 hrs by agar disc diffusion method; assay type: functional; conditions: ATCC 27853, 24 h, read-out: DIZ; how it was run: as §1

Row | Structure (SMILES) | MIC (Aspergillus niger [1]) | zone of inhibition at 200 µg/disc [2] [mm] | zone of inhibition at 200 µg/disc (Shigella dysenteriae [3]) [mm] | MIC (Shigella dysenteriae [4]) | zone of inhibition at 200 µg/disc (Candida albicans [6]) [mm] | zone of inhibition at 200 µg/disc (Escherichia coli [7]) [mm] | zone of inhibition at 200 µg/disc (Proteus vulgaris [8]) [mm] | MIC (Bacillus spizizenii [9]) | MIC (Pseudomonas aeruginosa [10]) | MIC (Staphylococcus aureus [11]) | zone of inhibition at 200 µg/disc (Staphylococcus aureus [12]) [mm] | zone of inhibition at 200 µg/disc (Salmonella paratyphi [13]) [mm] | inhibition [14] | MIC [15] | MIC (Klebsiella pneumoniae [16]) | zone of inhibition at 200 µg/disc (Aspergillus brasiliensis [17]) [mm] | zone of inhibition at 200 µg/disc (Aspergillus niger [18]) [mm] | MIC (Aspergillus brasiliensis [19]) | MIC (Proteus vulgaris [20]) | zone of inhibition at 200 µg/disc (Klebsiella pneumoniae [21]) [mm] | other results
1 | O=[N+]([O-])c1cccc(C2CC(c3cc4cc(Br)ccc4o3)=Nc3ccccc3S2)c1 (centres undefined) | 0.25 µg/mL (≈ 0.522 µM) | < 6 | < 6 | inactive | < 6 | < 6 | < 6 | 12.5 µg/mL (≈ 26.1 µM) | inactive | inactive | < 6 | 23 | inactive | inactive | inactive | 23 | 20 | 0.5 µg/mL (≈ 1.04 µM) | inactive | < 6 | MIC (Salmonella paratyphi [5]; Salmonella enterica): 0.5 µg/mL (≈ 1.04 µM); IC50 (Cholinesterase): Not Active; MIC (Candida albicans [22]): inactive; MIC (Escherichia coli [23]): inactive; zone of inhibition at 200 µg/disc (Bacillus spizizenii [24]): 19 mm; zone of inhibition at 200 µg/disc (Pseudomonas aeruginosa [25]): < 6 mm
2 | O=[N+]([O-])c1ccc2oc(C3=Nc4ccccc4SC(c4cccc5ccccc45)C3)cc2c1 (centres undefined) | inactive | 30 | < 6 | inactive | 13 | < 6 | < 6 | 0.125 µg/mL (≈ 0.277 µM) | inactive | 0.25 µg/mL (≈ 0.555 µM) | 20 | 11 | inactive | 0.25 µg/mL (≈ 0.555 µM) | 50 µg/mL (≈ 111 µM) | < 6 | < 6 | inactive | inactive | 11 | MIC (Salmonella paratyphi [5]; Salmonella enterica): 50 µg/mL (≈ 111 µM); IC50 (Cholinesterase; read-out: IC50): 55 µM; MIC (Candida albicans [22]): 2.5 µg/mL (≈ 5.55 µM); MIC (Escherichia coli [23]): inactive; zone of inhibition at 200 µg/disc (Bacillus spizizenii [24]): 15 mm; zone of inhibition at 200 µg/disc (Pseudomonas aeruginosa [25]): < 6 mm
3 | Brc1ccc2oc(C3=Nc4ccccc4SC(c4cccc5ccccc45)C3)cc2c1 (centres undefined) | inactive | < 6 | 14 | 50 µg/mL (≈ 103 µM) | 14 | < 6 | 19 | 5 µg/mL (≈ 10.3 µM) | inactive | 5 µg/mL (≈ 10.3 µM) | 10 | < 6 | inactive | inactive | inactive | < 6 | < 6 | inactive | 12.5 µg/mL (≈ 25.8 µM) | < 6 | MIC (Salmonella paratyphi [5]; Salmonella enterica subsp. enterica serovar Paratyphi A): inactive; IC50 (Cholinesterase; read-out: IC50): 17 µM; MIC (Candida albicans [22]): 25 µg/mL (≈ 51.6 µM); MIC (Escherichia coli [23]): inactive; zone of inhibition at 200 µg/disc (Bacillus spizizenii [24]): 12 mm; zone of inhibition at 200 µg/disc (Pseudomonas aeruginosa [25]): < 6 mm
4 | Fc1ccccc1C1CC(c2cc3cc(Br)ccc3o2)=Nc2ccccc2S1 (centres undefined) | inactive | 9 | < 6 | inactive | 13 | < 6 | < 6 | inactive | 50 µg/mL (≈ 111 µM) | 5 µg/mL (≈ 11.1 µM) | 10 | 11 | inactive | 5 µg/mL (≈ 11.1 µM) | inactive | < 6 | < 6 | inactive | inactive | < 6 | MIC (Salmonella paratyphi [5]; Salmonella enterica): 50 µg/mL (≈ 111 µM); IC50 (Cholinesterase; read-out: IC50): 13.7 µM; MIC (Candida albicans [22]): 25 µg/mL (≈ 55.3 µM); MIC (Escherichia coli [23]): inactive; zone of inhibition at 200 µg/disc (Bacillus spizizenii [24]): < 6 mm; zone of inhibition at 200 µg/disc (Pseudomonas aeruginosa [25]): 15 mm
